System: MS2 coat protein
Experiment: apparent Kd, MS2 coat protein; higher = weaker binding; RNA-MaP array; FMN 200 µM where present
Summary of the method: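 The apparent Kd is the median of filtered binding-curve fits, one per cluster, to green signal normalised to red-channel RNA signal and control-cluster median Fmax. The clusters were on Illumina sequencing chips, and stalled E. coli RNA polymerase had transcribed the designs on them. Titration used SNAP-549-labelled MS2 coat protein from 0.7 or 1.5 nM, doubling to 3 µM, without and then with constant ligand, in 100 mM Tris-HCl pH 7.5, 80 mM KCl, 4 mM MgCl2, BSA, DTT, yeast tRNA and Tween-20.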

[1] = designed as: OFF switch for flavin mononucleotide, no ligand
[2] = ligand present: flavin mononucleotide, designed as: OFF switch for flavin mononucleotide
[3] = designed as: ON switch for flavin mononucleotide, no ligand
[4] = ligand present: flavin mononucleotide, designed as: ON switch for flavin mononucleotide

| Sequence | apparent Kd [1] [nM] | apparent Kd [2] [nM] | apparent Kd [3] [nM] | apparent Kd [4] [nM] |
| --- | --- | --- | --- | --- |
| AAAUUUUGUCAAGGAUAUGUAUAAUUGAGUUGAAAACAUGAGGAUCACCCAUGUAUAUGGUGGGAACAGAAGGUGAAUAAGUAA | 195 | 151 |  |  |
| ACGACGAAAGUCGAACGAUGUAGCAGAAGGACAUGAGGAUCACCCAUGUCAGCUGUAACAGCCAUGUAGGAUAUGCUACAUCGC | 4.38 | 5.45 |  |  |
| UAAAUAAGUGUGAGGAUAUGCUGGUCCUUGGAUCAGCAGAAGGCACAUGAGGAUCACCCAUGUAAUAUAUUUAU | 85.2 | 316 |  |  |
| ACAGUAUAUGUAGGAUAUCAUUGGUUAGGUAGGUGAGAAGGGCAUAGUACAUGAGGAUCACCCAUGUGUUGGUCCUCGCAGAAA | 376 | 252 |  |  |
| GAAUAAUUGAUCCAAUUUAUCUACAUGAGGAUCACCCAUGUGCAGGAUAUCGUAAUAUUUAAUUACGAGAAGGGCAAGAACGGU | 281 | 425 |  |  |
| GGUACCAUCACAGGAUAUGCUAUGGUUUCCGUAGCAGAAGGGUGAUAACAUGAGGAUCACCCAUGUGGUACCGGGCGUGAGCCC |  |  | 741 | 201 |
| ACCUCACAUGAGGAUCACCCAUGUUAGGAUAUCUCGGCGCCCUGUAGGCAGUAGCGCCAGAGAAGGAACGUGCA | 24.3 | 25.2 |  |  |
| ACCGCACAUGAGGAUCACCCAUGUCAGGAUAUACAAGAAAAUCAGGCUAAUGCCUGAAGUAGAAGGGACGAGGA | 22.4 | 14.2 |  |  |
| AUGGGUGUACCUUCACAUGAGGAUCACCCAUGUACGGGUGCGCAGGAUAUCCCAAAAGUCAGUAAGGAGAAGGGCGUAUGCCUG | 312 | 306 |  |  |
| GGGCCAUAGUAGAAGGGAUAUACGAAAGGUAUAUCAGGAUAUACAUGAGGAUCACCCAUGUUCUAACAGUGAUAGUCCUCCCUA | 22.4 | 69.8 |  |  |
| AGUGACGAUACAGGAUAUGCUGGACUUUGUCCAGCAGAAGGGUAUUAACAUGAGGAUCACCCAUGUUUCGUCACCAAAUUUAAU |  |  | 39.5 | 8.22 |
| AAAUUUAACGAAGGAUAUGGUUACAUGAGGAUCACCCAUGUAAUGGCUGUGAUAUUGAUUAAGUUCCAGAAGGUCGUAUACAUA | 52.4 | 192 |  |  |
| CCGCAAAUGGAGGAUAUCGUAUCGGAUACGAUACGAGAAGGCUAUACAUGAGGAUCACCCAUGUGUCCUAGCGG | 13.5 | 18.3 |  |  |
| CCUCCACAUGAGGAUCACCCAUGUCAGGAUAUCGUGCGCGCGUUUUCGGUCUUUCGCGCGAGAAGGGACGACUG | 30.3 | 30.9 |  |  |
| CCCUCAACAUGAGGAUCACCCAUGUAGGAUAUCGCUAUUGUAAUCAUGAAACAUGAUUACAAUAGCGAGAAGGACAUAUGUCCC | 13.8 | 15.3 |  |  |
| AUCUUGAGAGGAUAUACAUGAGGAUCACCCAUGUUUCUAACACCAUGCGGUCAUUUGCGUAGAAGGCUCGUCCG | 19.9 | 34.1 |  |  |
| CUUGCGCGCUCGCCACUUUUCCCACAUGAGGAUCACCCAUGUCAGGAUAUACGUACCGAAAUGGCGUAGAAGGGACACGGGUUA | 166 | 131 |  |  |
| UGGUACUAGGGAGGAUAUGGGAAGAUACAUGAGGAUCACCCAUGUUUAAGAACGCCGAGAGGCAACUAGAAGGCCCUAGUACCU |  |  | 340 | 14.8 |
| UUCCUCAUAACAUGAGGAUCACCCAUGUAUUAUUUGAUAACUGAGGAUAUACUUUUAAUGUUUAUGUAGAAGGCAGAUACAGUU | 89.4 | 138 |  |  |
| GGGCUUUGGGAGAAGGUACAUUAAAUUAGUUUAACAUGAGGAUCACCCAUGUAAGGAUAUCCCAUCUUGUAUUAUGGUACAGCC | 12.8 | 12.8 |  |  |
| AAGAGUACAGGAUAUACAUGAGGAUCACCCAUGUGAAAAUUAAGUGGCGUACCACAAAGUAGAAGGGUACUGGA | 22.4 | 50.8 |  |  |
| CUGCUUCCCAGUAUGGGUAUUUAUACAGAAGGCCAGACACAUGAGGAUCACCCAUGUCAAGUAAUGGAGGAUAUGUUAUUGUCG |  |  | 10.9 | 4.97 |
| AUACUCAUGUAAGGAUAUGCAGCCGUCUCGGCUGCAGAAGGUACUAUAAUACAUGAGGAUCACCCAUGUCUCUCGCAUUGCGAG |  |  | 562 | 93.7 |

— the EternaBench riboswitch data
